Our source for the Activity, Ki and Decrease values is ChEMBL document CHEMBL1133101, “7-Methyl-6,7,8,9,14,15-hexahydro-5H-benz[d]indolo[2,3-g]azecine: a new heterocyclic system and a new lead compound for dopamine receptor antagonists” (J Med Chem, 2000).

Each structure is given as a SMILES string.

A short description of assay [1]: % Decrease of adenosine carrier-receptor -bound radioactivity using NBTI as a radioligand. Further details: concentration or dose not given beside the values. The gist of the method:
(§1)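 Preliminary screen of receptors isolated from rat or pig tissues, run with minor changes to standard procedures. Each compound was tested at a single fixed concentration for each receptor. The read-out was the percent decrease in binding of the named radioligand.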

A short description of assay [2]: % Decrease of Phorbol Diester Receptor -bound radioactivity using PDBU as a radioligand. Further details: scale not given: the % may be the effect or the level left. Put shortly:
as §1

Assay [3] deals with T1, Muscarinic acetylcholine receptor M1 (Homo sapiens) (UniProt P11229).
T1 sequence (whole entry): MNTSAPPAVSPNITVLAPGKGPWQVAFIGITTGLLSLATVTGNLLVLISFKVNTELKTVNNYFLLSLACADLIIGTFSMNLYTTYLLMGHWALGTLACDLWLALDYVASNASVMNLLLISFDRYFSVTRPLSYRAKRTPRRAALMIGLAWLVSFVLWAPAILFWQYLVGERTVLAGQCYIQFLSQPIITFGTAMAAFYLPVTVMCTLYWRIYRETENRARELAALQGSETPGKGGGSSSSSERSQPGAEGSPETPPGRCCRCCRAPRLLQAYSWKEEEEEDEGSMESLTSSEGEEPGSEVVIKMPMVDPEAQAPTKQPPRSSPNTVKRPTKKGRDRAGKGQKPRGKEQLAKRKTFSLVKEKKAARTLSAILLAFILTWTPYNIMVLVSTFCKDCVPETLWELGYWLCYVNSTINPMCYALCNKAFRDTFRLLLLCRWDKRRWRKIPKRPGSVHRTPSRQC
As to the kind of experiment: Percent decrease of Muscarinic acetylcholine receptor M1 binding using pirenzepine. Further details: scale not given: the % may be the effect or the level left. Put shortly: as §1

In assay [4] the target is Angiotensin II receptor (Homo sapiens) (UniProt P30556+P50052). As to the kind of experiment: Percent decrease of Angiotensin II receptor binding. The format is protein assay. Further details: concentration or dose not given beside the values. Put shortly: as §1
Assay [5] concerns the target D(1A) dopamine receptor (Rattus norvegicus) (UniProt P18901). As to the kind of experiment: Percent decrease in Dopamine receptor D1 binding using SCH-23390. Also on record: scale not given: the % may be the effect or the level left.
The nature of assay [6]: Percent decrease of Endothelin receptor binding using [125I]sarafotoxin. Also on record: concentration or dose not given beside the values.
The nature of assay [7]: Percent decrease in Dopamine receptor D2 binding using spiperone. Also on record: scale not given: the % may be the effect or the level left.
Assay [8] deals with Sulfonylurea receptors; K-ATP channels (Homo sapiens) (UniProt Q14654+O60706+Q09428+Q15842). As to the kind of experiment: Percent inhibition of glibenclamide binding to K+ channel. The format is protein-complex assay. Further details: concentration or dose not given beside the values. The gist of the method: as §1
Sequence of Sulfonylurea receptors; K-ATP channels (Homo sapiens) (O60706 whole entry, looked up): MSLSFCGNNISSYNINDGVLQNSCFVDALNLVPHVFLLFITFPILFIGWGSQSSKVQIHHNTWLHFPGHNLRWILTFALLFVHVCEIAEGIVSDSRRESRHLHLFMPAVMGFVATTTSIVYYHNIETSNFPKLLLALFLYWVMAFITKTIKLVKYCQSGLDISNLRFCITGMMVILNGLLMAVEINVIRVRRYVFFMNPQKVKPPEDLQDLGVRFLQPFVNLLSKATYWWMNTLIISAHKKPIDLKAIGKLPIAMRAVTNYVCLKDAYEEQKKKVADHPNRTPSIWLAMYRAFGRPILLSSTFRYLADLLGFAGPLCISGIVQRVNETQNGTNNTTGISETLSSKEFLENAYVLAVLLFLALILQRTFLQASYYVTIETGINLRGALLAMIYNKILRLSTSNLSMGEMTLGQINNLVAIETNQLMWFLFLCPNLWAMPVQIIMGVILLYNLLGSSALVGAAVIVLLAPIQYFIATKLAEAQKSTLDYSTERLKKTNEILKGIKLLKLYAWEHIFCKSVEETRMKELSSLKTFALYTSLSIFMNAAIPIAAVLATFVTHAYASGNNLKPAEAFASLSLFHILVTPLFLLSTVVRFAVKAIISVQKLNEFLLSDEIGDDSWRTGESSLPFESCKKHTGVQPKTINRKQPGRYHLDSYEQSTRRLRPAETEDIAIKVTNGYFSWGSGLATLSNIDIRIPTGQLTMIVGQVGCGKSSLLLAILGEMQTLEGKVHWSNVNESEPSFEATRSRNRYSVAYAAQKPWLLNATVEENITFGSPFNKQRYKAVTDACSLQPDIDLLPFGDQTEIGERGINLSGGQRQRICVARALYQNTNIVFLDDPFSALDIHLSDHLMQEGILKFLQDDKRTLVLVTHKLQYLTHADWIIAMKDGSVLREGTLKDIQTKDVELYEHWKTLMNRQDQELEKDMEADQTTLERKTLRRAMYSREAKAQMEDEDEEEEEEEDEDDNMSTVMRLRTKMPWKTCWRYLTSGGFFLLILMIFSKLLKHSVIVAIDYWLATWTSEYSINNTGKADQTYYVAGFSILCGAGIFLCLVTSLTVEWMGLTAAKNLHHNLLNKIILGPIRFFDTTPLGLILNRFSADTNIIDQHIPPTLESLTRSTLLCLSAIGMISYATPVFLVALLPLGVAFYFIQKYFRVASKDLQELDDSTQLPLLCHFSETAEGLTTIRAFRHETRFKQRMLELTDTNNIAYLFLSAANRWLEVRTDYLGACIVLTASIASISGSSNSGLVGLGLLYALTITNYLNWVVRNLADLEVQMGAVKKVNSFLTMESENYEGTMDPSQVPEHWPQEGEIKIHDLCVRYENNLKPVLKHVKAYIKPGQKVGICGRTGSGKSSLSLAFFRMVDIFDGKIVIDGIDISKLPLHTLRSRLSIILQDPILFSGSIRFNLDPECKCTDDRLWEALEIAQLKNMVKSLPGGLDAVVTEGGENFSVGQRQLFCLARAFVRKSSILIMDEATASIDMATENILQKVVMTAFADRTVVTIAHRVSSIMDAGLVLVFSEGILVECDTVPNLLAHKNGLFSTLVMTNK
Sequence of Sulfonylurea receptors; K-ATP channels (Homo sapiens) (Q09428 whole entry, looked up): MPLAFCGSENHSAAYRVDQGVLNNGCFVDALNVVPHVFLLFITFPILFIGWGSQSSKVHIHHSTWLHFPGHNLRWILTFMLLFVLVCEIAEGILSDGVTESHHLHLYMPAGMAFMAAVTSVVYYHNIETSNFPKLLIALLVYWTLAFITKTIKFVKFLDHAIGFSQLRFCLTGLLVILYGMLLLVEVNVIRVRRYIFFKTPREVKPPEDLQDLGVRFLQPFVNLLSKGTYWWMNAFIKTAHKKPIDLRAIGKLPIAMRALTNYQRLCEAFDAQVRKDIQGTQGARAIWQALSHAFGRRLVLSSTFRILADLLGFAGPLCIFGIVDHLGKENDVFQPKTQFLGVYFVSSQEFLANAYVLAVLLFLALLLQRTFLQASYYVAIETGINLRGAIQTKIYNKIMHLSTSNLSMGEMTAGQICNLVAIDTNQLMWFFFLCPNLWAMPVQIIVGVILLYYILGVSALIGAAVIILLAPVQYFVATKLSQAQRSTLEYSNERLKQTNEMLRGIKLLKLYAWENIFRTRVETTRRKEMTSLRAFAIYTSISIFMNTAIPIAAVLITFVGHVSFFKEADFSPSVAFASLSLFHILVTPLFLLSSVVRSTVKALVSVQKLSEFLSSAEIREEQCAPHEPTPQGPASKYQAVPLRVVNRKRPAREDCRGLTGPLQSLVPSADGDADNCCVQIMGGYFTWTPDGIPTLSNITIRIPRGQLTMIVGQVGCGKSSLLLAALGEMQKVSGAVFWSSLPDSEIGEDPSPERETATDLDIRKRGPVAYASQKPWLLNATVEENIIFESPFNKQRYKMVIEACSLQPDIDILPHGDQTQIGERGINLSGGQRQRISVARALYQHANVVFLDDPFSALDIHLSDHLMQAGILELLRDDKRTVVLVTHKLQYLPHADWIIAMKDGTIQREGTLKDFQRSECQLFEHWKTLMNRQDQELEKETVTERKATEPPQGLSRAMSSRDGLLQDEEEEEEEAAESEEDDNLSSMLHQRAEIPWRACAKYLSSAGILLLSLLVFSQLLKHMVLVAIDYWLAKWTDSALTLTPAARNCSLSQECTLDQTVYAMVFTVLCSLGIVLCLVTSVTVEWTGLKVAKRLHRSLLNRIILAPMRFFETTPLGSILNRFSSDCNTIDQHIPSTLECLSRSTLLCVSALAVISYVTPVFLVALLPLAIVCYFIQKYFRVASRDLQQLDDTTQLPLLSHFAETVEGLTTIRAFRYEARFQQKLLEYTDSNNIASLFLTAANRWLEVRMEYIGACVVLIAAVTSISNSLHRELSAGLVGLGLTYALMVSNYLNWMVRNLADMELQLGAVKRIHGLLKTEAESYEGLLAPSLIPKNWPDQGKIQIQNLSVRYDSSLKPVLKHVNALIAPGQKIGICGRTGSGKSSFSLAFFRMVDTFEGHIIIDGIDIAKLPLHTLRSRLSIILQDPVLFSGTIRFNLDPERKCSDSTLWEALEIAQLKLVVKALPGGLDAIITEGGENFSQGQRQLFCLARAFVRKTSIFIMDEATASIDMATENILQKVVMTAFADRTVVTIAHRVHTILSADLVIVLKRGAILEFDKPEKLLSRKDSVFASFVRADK
Sequence of Sulfonylurea receptors; K-ATP channels (Homo sapiens) (Q14654 whole entry, looked up): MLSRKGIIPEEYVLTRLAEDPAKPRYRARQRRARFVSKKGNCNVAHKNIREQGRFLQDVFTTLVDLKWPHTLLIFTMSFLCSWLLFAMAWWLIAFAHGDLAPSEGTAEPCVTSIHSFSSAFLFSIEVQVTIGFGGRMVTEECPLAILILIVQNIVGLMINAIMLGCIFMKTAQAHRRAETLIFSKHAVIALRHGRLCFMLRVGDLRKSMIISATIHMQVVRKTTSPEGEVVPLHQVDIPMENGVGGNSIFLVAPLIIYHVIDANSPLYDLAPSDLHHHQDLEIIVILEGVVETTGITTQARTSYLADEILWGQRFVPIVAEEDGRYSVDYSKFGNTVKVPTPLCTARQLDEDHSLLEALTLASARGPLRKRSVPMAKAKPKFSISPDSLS
Sequence of Sulfonylurea receptors; K-ATP channels (Homo sapiens) (Q15842 whole entry, looked up): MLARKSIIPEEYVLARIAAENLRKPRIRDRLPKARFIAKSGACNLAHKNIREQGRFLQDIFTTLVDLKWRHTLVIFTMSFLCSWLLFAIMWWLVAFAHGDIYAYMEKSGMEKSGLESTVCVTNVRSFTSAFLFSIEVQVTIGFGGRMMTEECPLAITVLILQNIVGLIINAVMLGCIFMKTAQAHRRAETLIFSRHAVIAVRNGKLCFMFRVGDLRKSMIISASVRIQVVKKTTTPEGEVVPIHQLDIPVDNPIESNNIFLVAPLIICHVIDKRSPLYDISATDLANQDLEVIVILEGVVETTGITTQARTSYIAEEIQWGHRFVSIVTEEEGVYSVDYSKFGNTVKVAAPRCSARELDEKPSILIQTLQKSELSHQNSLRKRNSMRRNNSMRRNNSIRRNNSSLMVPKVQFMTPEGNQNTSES
For another assay, the target named is D(1A) dopamine receptor (Rattus norvegicus, UniProt P18901). As to the kind of experiment: Binding affinity against Dopamine receptor D1 of rat striatal receptor using [3H]SCH-23390. The gist of the method: (§2)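 Rat striatal receptor preparations were used, with [3H]SCH23390 for D1, [3H]spiperone for D2 and [3H]RP62203 for 5-HT2. Ki ([…]) was derived from competitive displacement of the radioligand, with n = 3–7.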
Sequence of D(1A) dopamine receptor (P18901 whole entry): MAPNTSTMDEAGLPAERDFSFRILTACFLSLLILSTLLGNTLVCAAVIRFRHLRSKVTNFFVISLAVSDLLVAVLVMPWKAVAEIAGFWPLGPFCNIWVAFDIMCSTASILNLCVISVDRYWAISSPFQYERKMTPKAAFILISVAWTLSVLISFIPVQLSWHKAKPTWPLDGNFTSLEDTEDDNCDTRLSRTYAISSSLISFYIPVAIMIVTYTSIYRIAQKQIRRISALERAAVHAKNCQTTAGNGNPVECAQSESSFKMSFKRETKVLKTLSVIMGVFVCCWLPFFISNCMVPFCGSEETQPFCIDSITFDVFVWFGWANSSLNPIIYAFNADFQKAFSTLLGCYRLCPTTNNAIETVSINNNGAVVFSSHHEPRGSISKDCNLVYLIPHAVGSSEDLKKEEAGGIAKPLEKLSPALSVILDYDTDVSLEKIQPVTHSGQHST

The target in assay [9] is Serotonin 2 (5-HT2) receptor (Rattus norvegicus, UniProt P30994+P08909+P14842). As to the kind of experiment: Binding affinity against 5-hydroxytryptamine 2 receptor in rat striatum using [3H]-RP62203. The format is tissue-based.
Assay [10] in a line: Percent decrease in Bradykinin receptor binding. Also on record: concentration or dose not given beside the values. The gist of the method:
as §1

The target in assay [11] is Sodium-dependent serotonin transporter (Homo sapiens) (UniProt P31645). As to the kind of experiment: % Decrease of 5-HT carrier-receptor -bound radioactivity using paroxetine as a radioligand. Further details: concentration or dose not given beside the values. The gist of the method:
as §1

The target of assay [12] is GABA-A receptor; anion channel (Homo sapiens) (UniProt P14867+P47870+P18507+P28472+P48169+Q99928+Q9UN88+P34903+O00591+O14764+Q8N1C3+P18505+P78334+P47869+P31644+Q16445). As to the kind of experiment: Displacement of muscimol from GABA-A receptor. The format is protein-complex assay. The gist of the method: as §1
Assay [13] has as its target T2, Glutamate receptor ionotropic AMPA (Homo sapiens) (UniProt P48058+P42263+P42262+P42261). As to the kind of experiment: Percent decrease in Quisqualate receptor binding using AMPA. The format is protein-complex assay. Also on record: scale not given: the % may be the effect or the level left. Put shortly: as §1
Assay [14] deals with Glutamate [NMDA] receptor (Homo sapiens) (UniProt Q05586+Q12879+Q13224+O15399+O60391+Q14957+Q8TCU5). As to the kind of experiment: Percent decrease of N-methyl-D-aspartate glutamate receptor binding using MK-801. In kind it is protein-complex assay. Also on record: concentration or dose not given beside the values. Put shortly:
as §1

Assay [15] addresses T3, 5-hydroxytryptamine receptor 1A (Homo sapiens) (UniProt P08908).
T3 sequence (whole entry): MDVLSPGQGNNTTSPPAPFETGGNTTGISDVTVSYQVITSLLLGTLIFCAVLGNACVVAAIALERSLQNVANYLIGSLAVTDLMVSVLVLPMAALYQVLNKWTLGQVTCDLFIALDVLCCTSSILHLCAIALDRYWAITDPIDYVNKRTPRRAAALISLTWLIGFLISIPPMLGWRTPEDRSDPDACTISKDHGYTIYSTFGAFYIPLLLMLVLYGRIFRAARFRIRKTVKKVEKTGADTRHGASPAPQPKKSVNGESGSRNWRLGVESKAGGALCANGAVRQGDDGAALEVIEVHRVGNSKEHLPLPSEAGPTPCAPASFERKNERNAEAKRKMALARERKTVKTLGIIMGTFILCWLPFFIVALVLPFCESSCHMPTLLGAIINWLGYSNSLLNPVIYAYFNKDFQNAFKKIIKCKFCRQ
As to the kind of experiment: Percent decrease in 5-hydroxytryptamine 1A receptor binding using 8-OH-DPAT. Further details: concentration or dose not given beside the values. The gist of the method: as §1

Assay [16] addresses Neuronal acetylcholine receptor (Rattus norvegicus) (UniProt P04757+P09483+P12389+P12390+P12392+P43144+Q9JLB5+P12391+P43143+P20420+Q05941). As to the kind of experiment: % Decrease of Nicotinic acetylcholine receptor-bound radioactivity using cytisine as a radioligand. In kind it is protein-complex assay. Also on record: scale not given: the % may be the effect or the level left. The gist of the method:
as §1

Assay [17] concerns the target T4, Adenosine receptor A1 (Homo sapiens) (UniProt P30542).
T4 sequence (whole entry): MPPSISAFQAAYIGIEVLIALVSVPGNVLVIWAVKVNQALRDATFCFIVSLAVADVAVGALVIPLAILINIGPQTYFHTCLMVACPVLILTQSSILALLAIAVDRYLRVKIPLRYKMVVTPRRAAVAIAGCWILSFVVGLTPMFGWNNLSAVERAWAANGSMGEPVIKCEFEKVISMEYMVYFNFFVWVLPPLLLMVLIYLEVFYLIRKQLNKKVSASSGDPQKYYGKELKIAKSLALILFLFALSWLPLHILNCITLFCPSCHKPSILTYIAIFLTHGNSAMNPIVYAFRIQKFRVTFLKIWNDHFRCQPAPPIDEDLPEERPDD
As to the kind of experiment: Percent decrease in Adenosine A1 receptor binding using CPDPX. Also on record: scale not given: the % may be the effect or the level left.

The target of assay [18] is Serotonin 2 (5-HT2) receptor (Homo sapiens) (UniProt P41595+P28223+P28335). As to the kind of experiment: (§3) Percent decrease in 5-hydroxytryptamine 2 receptor binding using ketanserin. Further details: scale not given: the % may be the effect or the level left. The format is protein assay. The gist of the method: as §1
A further assay addresses D(2) dopamine receptor (Rattus norvegicus, UniProt P61169). As to the kind of experiment: Binding affinity against Dopamine receptor D2 of rat striatal mambranes using [3H]spiperone. Put shortly: as §2
In assay [19] the target is T2, Glutamate receptor ionotropic AMPA (Homo sapiens). As to the kind of experiment: Percent decrease of Quisqualate receptor binding using AMPA. In kind it is protein-complex assay. Further details: scale not given: the % may be the effect or the level left. Put shortly: as §1
Assay [20] concerns the target T4, Adenosine receptor A1 (Homo sapiens). As to the kind of experiment: Percent decrease in adenosine-A1-receptor binding using CPDPX. Also on record: scale not given: the % may be the effect or the level left. Put shortly:
as §1

The target in assay [21] is Serotonin 2 (5-HT2) receptor (Rattus norvegicus) (UniProt P30994+P08909+P14842). Described as §3. In kind it is protein assay. Also on record: scale not given: the % may be the effect or the level left. The gist of the method:
as §1

The target in assay [22] is D(2) dopamine receptor (Rattus norvegicus) (UniProt P61169). As to the kind of experiment: Percent decrease in Dopamine receptor D2 binding using spiperone. Further details: scale not given: the % may be the effect or the level left. Put shortly:
as §1

In assay [23] the target is Adrenergic receptor alpha-1 (Homo sapiens) (UniProt P35348+P25100+P35368). As to the kind of experiment: Percent decrease in Alpha-1 adrenergic receptor binding using prazosin. In kind it is protein assay. Put shortly: as §1

Sequence of Sodium-dependent serotonin transporter (Homo sapiens) (P31645 whole entry, looked up): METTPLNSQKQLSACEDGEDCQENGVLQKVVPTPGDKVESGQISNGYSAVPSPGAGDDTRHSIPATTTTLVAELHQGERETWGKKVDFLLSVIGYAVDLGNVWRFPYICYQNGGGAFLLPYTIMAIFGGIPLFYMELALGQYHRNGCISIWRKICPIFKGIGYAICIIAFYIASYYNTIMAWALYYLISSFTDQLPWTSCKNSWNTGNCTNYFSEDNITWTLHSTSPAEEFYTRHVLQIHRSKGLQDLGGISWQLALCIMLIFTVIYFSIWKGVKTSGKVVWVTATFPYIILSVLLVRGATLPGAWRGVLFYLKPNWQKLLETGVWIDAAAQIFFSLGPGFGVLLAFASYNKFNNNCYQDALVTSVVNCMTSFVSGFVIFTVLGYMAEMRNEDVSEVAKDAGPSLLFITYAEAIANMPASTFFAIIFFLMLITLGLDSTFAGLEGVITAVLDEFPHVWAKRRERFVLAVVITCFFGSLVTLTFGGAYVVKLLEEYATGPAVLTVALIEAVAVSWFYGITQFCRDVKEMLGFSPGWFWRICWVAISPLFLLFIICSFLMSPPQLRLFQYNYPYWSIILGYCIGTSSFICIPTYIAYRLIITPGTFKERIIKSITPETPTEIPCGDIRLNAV
Sequence of D(1A) dopamine receptor (Rattus norvegicus) (P18901 whole entry, looked up): as the sequence (P18901 whole entry) above

Turning to `COc1cc2c(cc1OC)Cc1[nH]c3ccccc3c1CCN(C)CC2`, the Activity is -9% in assay [1]; -1% in assay [2]; -22% in [3]; 9% in [4]; -82% in assay [5]; 1% in [6]. In addition, the Activity is -77% in [7]; 1% in assay [8]; -19% in assay [10]; -2% in assay [11]; -23% in assay [12]; -8% in assay [13]. Also, the Activity in assay [14] was -44%; in assay [15] it was -22%; in assay [16], -10%; in assay [17] it was 3%; in assay [18], -67%. In addition, the results for the inhibition constant (Ki) (on D(1A) dopamine receptor; in [9]; at D(2) dopamine receptor) were 0.091 µM, 0.96 µM and 0.73 µM, respectively.
Consider `CN1CCc2c([nH]c3ccccc23)Cc2[nH]c3ccccc3c2CC1`, for which the Activity in assay [1] was -11%; in [2], -5%; in assay [3], -14%; in assay [4], 9%; in [5], -95%; in assay [6], 0%. Further, the Activity is -95% in assay [7]; 0% in assay [8]; -21% in assay [10]; -13% in assay [11]; -4% in assay [12]; 0% in assay [13]. Besides, the Activity in assay [14] is -56%; in [15] it was -25%; in assay [16], -7%; in assay [17], -6%; in [18] it was -80%. Moreover, the inhibition constant (Ki) on D(1A) dopamine receptor came to 0.0096 µM; in [9] it was 0.18 µM; at D(2) dopamine receptor, 0.079 µM.
Consider `C[N+]12CCc3c([nH]c4ccccc34)C1c1[nH]c3ccccc3c1CC2` (configuration not stated), for which the Activity in assay [1] is 7%; in [19], 11%; in assay [2] it was -17%; in assay [3], -15%; in assay [4], -3%; in [6] it was 0%. Also, the Activity was 11% in assay [20]; 6% in assay [8]; -4% in [10]; -33% in [11]; -4% in assay [12]; -20% in assay [14]. Also, the Activity was -3% in [15], 3% in assay [16], -32% in assay [21] and -22% in assay [22]. Also, in assay [23], the Decrease is -64%.

In general, Ki refers to a dissociation constant, usually derived from enzyme kinetics or from competition with a known ligand.
